In ChEMBL document CHEMBL1130336, “Polyanion inhibitors of human immunodeficiency virus and other viruses. 6. Micelle-like anti-HIV polyanionic compounds based on a carbohydrate core” (J Med Chem, 1997):

Legend:
[1] = tested on: CEM-4; assay: Concentration required to reduce the viability of uninfected CEM-4 cells by 50%; assay type: functional; details: Homo sapiens
In short: (§1)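 Cytotoxicity in uninfected CEM-4 or MT-4 cells, measured as inhibition of cell growth. The value is the concentration that lowers viability by 50%.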

[2] = tested on: CEM-4; assay: Inhibitory concentration required to inhibit HIV-induced cytopathicity in CEM-4 cells by 50%; assay type: functional, cell-based; details: Homo sapiens
In short: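 CEM-4 cells infected with HIV-1 (strain HTLV-III_B/LAI). The end point is 50% inhibition of HIV-induced cytopathicity.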

[3] = tested on: Human immunodeficiency virus 1; assay: Concentration required to inhibit by 50% human immunodeficiency virus-1 induced syncytium formation upon coculturing persistently HIV-infected HUT-78 cells with MOLT-4 cells; assay type: functional, organism-based; details: Human immunodeficiency virus 1, MOLT-4
In short: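 MOLT-4 (clone 8) cells at 1 × 10^6 cells/mL, cocultured with an equal number of persistently infected HUT-78/HIV-1 or HUT-78/HIV-2 cells across a range of compound concentrations. Giant cells were counted under the microscope after 24 h of cocultivation. The value is the concentration giving 50% inhibition of syncytium formation.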

[4] = tested on: E6SM; assay: Concentration required to reduce herpes simplex virus-1TK (KOS) inducted cytopathicity by 50% (E6SM cells); assay type: functional, cell-based; details: Homo sapiens
In short: (§2)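 Virus was added in the presence of compound, and the cells were incubated until cytopathic effect was scored. The value is the concentration that reduces virus-induced CPE by 50%.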

[5] = tested on: Human immunodeficiency virus 2; assay: Concentration required to inhibit by 50% human immunodeficiency virus-2 induced syncytium formation upon coculturing persistently HIV-infected HUT-78 cells with MOLT-4 cells; details: HUT-78, MOLT-4
[6] = tested on: MT4; assay: Concentration required to reduce the viability of uninfected MT-4 cells by 50%; assay type: functional; details: Homo sapiens; in short: as §1
[7] = tested on: HEL; assay: Concentration required to inhibit HEL cell growth by 50%; assay type: functional, cell-based; details: Homo sapiens
[8] = tested on: E6SM; assay: Concentration required to reduce herpes simplex virus-2(G) inducted cytopathicity by 50% (E6SM cells); assay type: functional, cell-based; details: Homo sapiens; in short: as §2
[9] = tested on: Vero; assay: Concentration required to reduce sindbis virus-inducted cytopathicity by 50% (Vero cells); assay type: functional, cell-based; details: Chlorocebus sabaeus
[10] = tested on: MT4; assay: Concentration required to inhibit human immunodeficiency virus-2 induced cytopathicity in MT-4 cells by 50%; assay type: functional, cell-based
In short: (§3)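 MT-4 cells infected with HIV-1 (strain HTLV-III_B/LAI) or HIV-2 (strain LAV_ROD). The end point is 50% inhibition of virus-induced cytopathicity.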

[11] = tested on: Vero; assay: Concentration required to reduce Junin virus-inducted cytopathicity by 50% (Vero cells); assay type: functional, cell-based; details: Chlorocebus sabaeus
[12] = tested on: E6SM; assay: Concentration required to reduce herpes simplex virus-1TK( B2006) inducted cytopathicity by 50% (E6SM cells); assay type: functional, cell-based; details: Homo sapiens; in short: as §2
[13] = tested on: E6SM; assay: Concentration required to reduce herpes simplex virus-1TK (VMW1837) inducted cytopathicity by 50% (E6SM cells); assay type: functional, cell-based; details: Homo sapiens; in short: as §2
[14] = tested on: HeLa; assay: Concentration required to reduce Coxsackie virus-inducted cytopathicity by 50% (HeLa cells); assay type: functional, cell-based; details: Homo sapiens
[15] = tested on: HEL; assay: Concentration required to reduce human cytomegalo virus(Davis) inducted cytopathicity by 50% (HEL cells); assay type: functional, cell-based; in short: as §2
[16] = tested on: HeLa; assay: Concentration required to reduce vesicular stomatitis virus-inducted cytopathicity by 50% (HeLa cells); assay type: functional, cell-based; details: Homo sapiens
[17] = tested on: Vaccinia virus; assay: Concentration required to reduce vaccinia virus-inducted cytopathicity by 50% (E6SM cells); assay type: functional, organism-based, Orthopoxvirus vaccinia; details: Orthopoxvirus vaccinia, E6SM
[18] = tested on: MT4; assay: Concentration required to inhibit human immunodeficiency virus-1 induced cytopathicity in MT-4 cells by 50%; assay type: functional, cell-based; in short: as §3
[19] = tested on: Vero; assay: Concentration required to cause a microscopically detectable alteration of normal Vero cell morphology; assay type: functional, cell-based; details: Chlorocebus sabaeus
[20] = tested on: Vero; assay: Concentration required to reduce Coxsackie virus-inducted cytopathicity by 50% (Vero cells); assay type: functional, cell-based; details: Chlorocebus sabaeus
[21] = tested on: E6SM; assay: Concentration required to cause a microscopically detectable alteration of normal E6SM cell morphology; assay type: functional, cell-based; details: Homo sapiens, read-out: IC50
In short: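 Minimum cytotoxic concentration, read microscopically as the level that causes a detectable alteration of normal cell morphology.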

[22] = tested on: HeLa; assay: Concentration required to cause a microscopically detectable alteration of normal Hela cell morphology; assay type: functional, cell-based; details: Homo sapiens
[23] = tested on: HEL; assay: Concentration required to reduce human cytomegalo virus(AD-169) inducted cytopathicity by 50% (HEL cells); assay type: functional, cell-based; in short: as §2
[24] = tested on: Vero; assay: Concentration required to reduce parainfluenza-3 virus-inducted cytopathicity by 50% (Vero cells); assay type: functional, cell-based; details: Chlorocebus sabaeus
[25] = tested on: Vero; assay: Concentration required to reduce Tacaribe virus-inducted cytopathicity by 50% (Vero cells); assay type: functional, cell-based; details: Chlorocebus sabaeus
[26] = tested on: Vero; assay: Concentration required to reduce reovirus-1 inducted cytopathicity by 50% (Vero cells); assay type: functional, cell-based; details: Chlorocebus sabaeus
[27] = tested on: E6SM; assay: Concentration required to reduce herpes simplex virus-1TK (F) inducted cytopathicity by 50% (E6SM cells); assay type: functional, cell-based; details: Homo sapiens; in short: as §2
[28] = tested on: E6SM; assay: Concentration required to reduce herpes simplex virus-2(Lyons) inducted cytopathicity by 50% (E6SM cells); assay type: functional, cell-based; details: Homo sapiens; in short: as §2
[29] = tested on: Vero; assay: Concentration required to reduce forest virus-inducted cytopathicity by 50% (Vero cells); assay type: functional, cell-based; details: Chlorocebus sabaeus
[30] = tested on: E6SM; assay: Concentration required to reduce herpes simplex virus-2(196) inducted cytopathicity by 50% (E6SM cells); assay type: functional, cell-based; details: Homo sapiens; in short: as §2
[31] = tested on: HeLa; assay: Concentration required to reduce polio-1 virus-inducted cytopathicity by 50% (HeLa cells); assay type: functional, cell-based; details: Homo sapiens
[32] = tested on: E6SM; assay: Concentration required to reduce herpes simplex virus-1TK (McIntyre) inducted cytopathicity by 50% (E6SM cells); assay type: functional, cell-based; details: Homo sapiens; in short: as §2

Structure (SMILES)	CC50 [1] [µM]	IC50 [2] [µM]	IC50 [3] [µM]	IC50 [4] [µM]	CC50 [6] [µM]	IC50 [7] [µM]	IC50 [8] [µM]	IC50 [9] [µM]	IC50 [10] [µM]	IC50 [11] [µM]	IC50 [12] [µM]	IC50 [13] [µM]	IC50 [14] [µM]	IC50 [16] [µM]	IC50 [17] [µM]	IC50 [18] [µM]	IC50 [19] [µM]	IC50 [20] [µM]	minimum cytotoxic concentration [21] [µM]	IC50 [24] [µM]	other results
O=C(O)CCSCCCOC[C@H]1O[C@@H](OCCCSCCC(=O)O)[C@H](OCCCSCCC(=O)O)[C@@H](OCCCSCCC(=O)O)[C@@H]1OCCCSCCC(=O)O	> 98	> 98	–	–	–	–	–	–	–	–	–	–	–	–	–	–	–	–	–	–	–
O=C(O)CC(SCCCOC[C@H]1O[C@@H](O[C@H]2[C@H](OCCCSC(CC(=O)O)C(=O)O)[C@@H](OCCCSC(CC(=O)O)C(=O)O)C(OCCCSC(CC(=O)O)C(=O)O)O[C@@H]2COCCCSC(CC(=O)O)C(=O)O)[C@H](OCCCSC(CC(=O)O)C(=O)O)[C@@H](OCCCSC(CC(=O)O)C(=O)O)[C@@H]1OCCCSC(CC(=O)O)C(=O)O)C(=O)O (stereo partly specified)	–	–	1.8	> 181	> 56.4	> 22	> 45	> 181	4.17	> 22	45	> 181	> 181	> 181	> 181	0.04	> 181	> 181	> 181	> 181	IC50 [5]: 54.2 µM; IC50 [15]: 0.4 µM; IC50 [22]: > 181 µM; IC50 [23]: 1.4 µM; IC50 [25]: > 22 µM; IC50 [26]: > 181 µM
CO[C@H]1O[C@H](COCCCSCCC(=O)O)[C@@H](OCCCSCCC(=O)O)[C@@H](OCCCSCCC(=O)O)[C@H]1OCCCSCCC(=O)O	> 346	> 346	–	–	–	–	–	–	–	–	–	–	–	–	–	–	–	–	–	–	–
O=C(O)CC(SCCCOC[C@H]1O[C@@H](OCCCSC(CC(=O)O)C(=O)O)[C@H](OCCCSC(CC(=O)O)C(=O)O)[C@@H](OCCCSC(CC(=O)O)C(=O)O)[C@@H]1OCCCSC(CC(=O)O)C(=O)O)C(=O)O (stereo partly specified)	> 74	> 74	> 185	> 296	> 185	> 37	> 296	> 148	> 185	> 37	> 296	> 296	> 148	> 148	> 296	85.9	> 148	> 148	> 296	> 148	IC50 [27]: > 296 µM; IC50 [28]: > 296 µM; IC50 [29]: > 148 µM; IC50 [15]: > 37 µM; IC50 [30]: > 296 µM; IC50 [31]: > 148 µM; IC50 [23]: > 37 µM; IC50 [25]: > 37 µM; IC50 [26]: > 148 µM; IC50 [32]: > 296 µM
CO[C@H]1O[C@H](COCCCSC(CC(=O)O)C(=O)O)[C@@H](OCCCSC(CC(=O)O)C(=O)O)[C@@H](OCCCSC(CC(=O)O)C(=O)O)[C@H]1OCCCSC(CC(=O)O)C(=O)O (stereo partly specified)	> 265	69	–	–	–	–	–	–	–	–	–	–	–	–	–	–	–	–	–	–	–
O=C(O)CC(SCCCOC[C@H]1O[C@@H](O[C@H]2[C@H](OCCCSC(CC(=O)O)C(=O)O)[C@@H](OCCCSC(CC(=O)O)C(=O)O)[C@@H](OCCCSC(CC(=O)O)C(=O)O)O[C@@H]2COCCCSC(CC(=O)O)C(=O)O)[C@H](OCCCSC(CC(=O)O)C(=O)O)[C@@H](OCCCSC(CC(=O)O)C(=O)O)[C@@H]1OCCCSC(CC(=O)O)C(=O)O)C(=O)O (stereo partly specified)	–	–	3.61	136	> 56.4	> 22	136	> 181	4.47	> 22	68	> 181	> 181	> 181	> 181	0.37	> 181	> 181	> 181	> 181	IC50 [5]: 54.2 µM; IC50 [15]: 3.6 µM; IC50 [22]: > 181 µM; IC50 [23]: 6.3 µM; IC50 [25]: > 22 µM; IC50 [26]: > 181 µM
CO[C@H]1O[C@H](COCCCSCC(=O)O)[C@@H](OCCCSCC(=O)O)[C@@H](OCCCSCC(=O)O)[C@H]1OCCCSCC(=O)O	> 370	> 370	–	–	–	–	–	–	–	–	–	–	–	–	–	–	–	–	–	–	–
O=C(O)CCSCCCOC[C@H]1O[C@@](COCCCSCCC(=O)O)(O[C@H]2O[C@H](COCCCSCCC(=O)O)[C@@H](OCCCSCCC(=O)O)[C@H](OCCCSCCC(=O)O)[C@H]2OCCCSCCC(=O)O)[C@@H](OCCCSCCC(=O)O)[C@@H]1OCCCSCCC(=O)O	> 59.3	> 59.3	> 148	> 237	> 148	> 30	> 237	> 59	> 148	> 12	> 237	> 237	> 119	> 119	> 237	29	> 119	> 59	> 237	> 59	IC50 [5]: > 148 µM; IC50 [27]: > 237 µM; IC50 [28]: > 119 µM; IC50 [29]: > 59 µM; IC50 [30]: > 237 µM; IC50 [22]: > 119 µM; IC50 [31]: > 119 µM; IC50 [25]: > 12 µM; IC50 [26]: > 59 µM; IC50 [32]: > 237 µM
